Laboratory results reported in ChEMBL document CHEMBL1275496, “In vivo pharmacodynamic target investigation for micafungin against Candida albicans and C. glabrata in a neutropenic murine candidiasis model” (Antimicrob Agents Chemother, 2008).
In brackets after ≈: the same amount, converted by molar mass. *1 amine or outer side, *2 acyl side, *3 side chain or, on linkers, in order; H or OH if unused. Where a SMILES comes first, the peptide text is derived from it. Bridges are numbered along the chain shown (N, C = ends). [ ]: non-standard residue; d: D form. The star is where a group is joined. hTyr(3S-OH,4S-OH,3'-OSO3H) = N[C@H](C(=O)O)[C@H](O)[C@@H](O)c1ccc(O)c(OS(=O)(=O)O)c1; Orn(4R-OH,5R-OH) = O=C([C@H](C[C@@H](O)[C@@H](O)N[*:3])N[*:1])[*:2]; Pro(3S-OH,4S-Me) = C[C@H]1CN[C@H](C(=O)O)[C@H]1O; X1 = CCCCCOc1ccc(-c2cc(-c3ccc(C(=O)*)cc3)no2)cc1; Gln(3R-OH) = NC(=O)C[C@@H](O)[C@H](N)C(=O)O; Hyp = O=C(O)[C@@H]1C[C@@H](O)CN1

What was measured:
[1] = Ratio of AUC in ICR/Swiss neutropenic mouse at 1-Log kill dose of 20.6 mg/kg, ip after 24 hrs to MIC for Candida glabrata isolate 37661; format: functional; conditions: route intraperitoneal
[2] = Cmax in Candida infected ICR/Swiss neutropenic mouse at 5 mg/kg, ip; format: ADME, organism-based; parameters: dose 5 mg/kg, route intraperitoneal; conditions: in vivo
How it was run: (§1)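 Single intraperitoneal micafungin doses (80, 20, 5 mg/kg in 0.2 ml, 0.15 M NaCl) given to infected neutropenic mice. Serum was taken from 3 mice per time point at 1, 2, 4, 6, 8, 12, 24 and 48 h. Drug was measured by microbiologic assay with C. albicans K1 (LLOQ 0.12 μg/ml). Noncompartmental analysis; half-life by nonlinear least squares; AUC by trapezoidal rule.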

[3] = Ratio of fAUC in ICR/Swiss neutropenic mouse at static dose of 2.84 mg/kg, ip after 24 hrs to MIC for Candida albicans isolate 98-210; format: functional; conditions: route intraperitoneal
[4] = test system: Nakaseomyces glabratus; test: Antifungal activity against Candida glabrata isolate 33609 infected in ICR/Swiss neutropenic mouse assessed as dose required for 1-log kill after 24 hrs; format: functional
How it was run: (§2)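 Neutropenic mice (cyclophosphamide sc 150 mg/kg day −4, 100 mg/kg day −1 and +2) infected iv by tail vein 2 h before therapy. Micafungin given ip every 24 h for 4 days at six fourfold-spaced dose levels, 0.078–80 mg/kg/24 h, 3 mice per group. Kidney CFU read at 96 h. Hill-model fit; dose giving 1 log10 below start-of-therapy burden.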

[5] = Ratio of AUC in ICR/Swiss neutropenic mouse at static dose of 2.18 mg/kg, ip after 24 hrs to MIC for Candida glabrata isolate 34341; format: functional; conditions: route intraperitoneal
[6] = Ratio of fAUC in ICR/Swiss neutropenic mouse at static dose of 1.34 mg/kg, ip after 24 hrs to MIC for Candida glabrata isolate 513; format: functional; conditions: route intraperitoneal
[7] = Ratio of AUC in ICR/Swiss neutropenic mouse at 1-Log kill dose of 4.08 mg/kg, ip after 24 hrs to MIC for Candida albicans isolate K1; format: functional; conditions: route intraperitoneal
[8] = test system: Nakaseomyces glabratus; test: Antifungal activity against Candida glabrata isolate 37661 infected in ICR/Swiss neutropenic mouse assessed as dose required for 1-log kill after 24 hrs; format: functional; how it was run: as §2
[9] = Ratio of fAUC in ICR/Swiss neutropenic mouse at static dose of 0.41 mg/kg, ip after 24 hrs to MIC for Candida glabrata isolate 33609; format: functional; conditions: route intraperitoneal
[10] = Ratio of fAUC in ICR/Swiss neutropenic mouse at static dose of 0.06 mg/kg, ip after 24 hrs to MIC for Candida glabrata isolate 32930; format: functional; conditions: route intraperitoneal
[11] = test system: Nakaseomyces glabratus; test: Antifungal activity against Candida glabrata isolate 33609 by CLSI method; format: functional
How it was run: (§3)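 Broth microdilution MIC per CLSI M27-A2. Two endpoints were read against the drug-free control well: partial inhibition (M1, CLSI recommended) and complete inhibition (M2). Tests were run in duplicate on four separate occasions, and the value is the mean.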

[12] = Ratio of AUC in ICR/Swiss neutropenic mouse at 1-Log kill dose of 1.69 mg/kg, ip after 24 hrs to MIC for Candida glabrata isolate 32930; format: functional; conditions: route intraperitoneal
[13] = Ratio of fAUC in ICR/Swiss neutropenic mouse at 1-Log kill dose of 4.08 mg/kg, ip after 24 hrs to MIC for Candida albicans isolate K1; format: functional; conditions: route intraperitoneal
[14] = test system: Candida albicans; test: Fungistatic activity against Candida albicans isolate K1 infected in ICR/Swiss neutropenic mouse after 24 hrs; format: functional
How it was run: (§4)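 Neutropenic female ICR/Swiss mice received cyclophosphamide sc at 150 mg/kg on day −4, 100 mg/kg on day −1 and 100 mg/kg on day +2. Mice were infected iv via the tail vein, and ip micafungin in 0.15 M NaCl started 2 h later. Six dose levels from 0.078 to 80 mg/kg/24 h were given q24h for 4 days, 3 mice per dose. Kidney CFU were counted at 96 h. The static dose was derived from a sigmoid Emax (Hill) fit.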

[15] = Ratio of AUC in ICR/Swiss neutropenic mouse at 1-Log kill dose of 4.60 mg/kg, ip after 24 hrs to MIC for Candida albicans isolate 98-17; format: functional; conditions: dose 4.6 mg/kg; route intraperitoneal
[16] = Ratio of fAUC in ICR/Swiss neutropenic mouse at static dose of 2.53 mg/kg, ip after 24 hrs to MIC for Candida albicans isolate 98-17; format: functional; conditions: route intraperitoneal
[17] = test system: Nakaseomyces glabratus; test: Fungistatic activity against Candida glabrata isolate 34341 infected in ICR/Swiss neutropenic mouse after 24 hrs; format: functional; how it was run: as §4
[18] = Half life in Candida infected ICR/Swiss neutropenic mouse at 20 mg/kg, ip; format: ADME, organism-based; parameters: dose 20 mg/kg, route intraperitoneal; conditions: in vivo; how it was run: as §1
[19] = test system: Nakaseomyces glabratus; test: Antifungal activity against Candida glabrata isolate 35315 infected in ICR/Swiss neutropenic mouse assessed as dose required for 1-log kill after 24 hrs; format: functional; how it was run: as §2
[20] = Ratio of fAUC in ICR/Swiss neutropenic mouse at static dose of 2.4 mg/kg, ip after 24 hrs to MIC for Candida glabrata isolate 35315; format: functional; conditions: route intraperitoneal
[21] = test system: Nakaseomyces glabratus; test: Fungistatic activity against Candida glabrata isolate 33609 infected in ICR/Swiss neutropenic mouse after 24 hrs; format: functional; how it was run: as §4
[22] = Ratio of AUC in ICR/Swiss neutropenic mouse at 1-Log kill dose of 2.0 mg/kg, ip after 24 hrs to MIC for Candida glabrata isolate 5376; format: functional; conditions: route intraperitoneal
[23] = Ratio of fAUC in ICR/Swiss neutropenic mouse at 1-Log kill dose of 2.36 mg/kg, ip after 24 hrs to MIC for Candida albicans isolate 580; format: functional; conditions: route intraperitoneal
[24] = Ratio of AUC in ICR/Swiss neutropenic mouse at static dose of 3.76 mg/kg, ip after 24 hrs to MIC for Candida glabrata isolate 570; format: functional; conditions: route intraperitoneal
[25] = test system: Nakaseomyces glabratus; test: Antifungal activity against Candida glabrata isolate 34341 by CLSI method; format: functional
How it was run: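 Broth microdilution per CLSI M27-A2. The MIC was read at partial inhibition (M1) and at complete inhibition (M2) against the drug-free control. Done in duplicate on four separate occasions and reported as the mean.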

[26] = Ratio of AUC in ICR/Swiss neutropenic mouse at static dose of 9.25 mg/kg, ip after 24 hrs to MIC for Candida glabrata isolate 37661; format: functional; conditions: route intraperitoneal
[27] = test system: Nakaseomyces glabratus; test: Fungistatic activity against Candida glabrata isolate 35315 infected in ICR/Swiss neutropenic mouse after 24 hrs; format: functional; how it was run: as §4
[28] = test system: Nakaseomyces glabratus; test: Antifungal activity against Candida glabrata isolate 33616 infected in ICR/Swiss neutropenic mouse assessed as dose required for 1-log kill after 24 hrs; format: functional; how it was run: as §2
[29] = test system: Nakaseomyces glabratus; test: Antifungal activity against Candida glabrata; format: functional; how it was run: as §3
[30] = test system: Nakaseomyces glabratus; test: Fungistatic activity against Candida glabrata isolate 5376 infected in ICR/Swiss neutropenic mouse after 24 hrs; format: functional; how it was run: as §4
[31] = Ratio of fAUC in ICR/Swiss neutropenic mouse at static dose of 1.80 mg/kg, ip after 24 hrs to MIC for Candida glabrata isolate 5592; format: functional; conditions: dose 1.8 mg/kg; route intraperitoneal
[32] = Ratio of fAUC in ICR/Swiss neutropenic mouse at 1-Log kill dose of 1.40 mg/kg, ip after 24 hrs to MIC for Candida glabrata isolate 33609; format: functional; conditions: dose 1.4 mg/kg; route intraperitoneal

CCCCCOc1ccc(-c2cc(-c3ccc(C(=O)N[C@H]4C[C@@H](O)[C@@H](O)NC(=O)[C@@H]5[C@@H](O)[C@@H](C)CN5C(=O)[C@H]([C@H](O)CC(N)=O)NC(=O)[C@H]([C@H](O)[C@@H](O)c5ccc(O)c(OS(=O)(=O)O)c5)NC(=O)[C@@H]5C[C@@H](O)CN5C(=O)[C@H]([C@@H](C)O)NC4=O)cc3)no2)cc1 [MICAFUNGIN] (X1-[Orn(4R-OH,5R-OH)]T[Hyp][hTyr(3S-OH,4S-OH,3'-OSO3H)][Gln(3R-OH)][Pro(3S-OH,4S-Me)]; lactam 1-C)
RatioAUC/MIC [1]: 2080
Cmax [2]: 7000 ng/mL
fAUC/MIC [3]: 13
Activity [4]: 1.4 mg/kg
RatioAUC/MIC [5]: 1003
fAUC/MIC [6]: 6.2
RatioAUC/MIC [7]: 7533
Activity [8]: 20.6 mg/kg
fAUC/MIC [9]: 1.9
fAUC/MIC [10]: 0.5
MIC [11]: 0.016 µg/mL (≈ 0.0126 µM)
MIC50 [11]: 0.016 µg/mL (≈ 0.0126 µM)
RatioAUC/MIC [12]: 3107
fAUC/MIC [13]: 18.8
Activity [14]: 2.84 mg/kg
RatioAUC/MIC [15]: 4233
fAUC/MIC [16]: 5.9
Activity [17]: 2.18 mg/kg
half-life [18]: 13 h
Activity [19]: 3.77 mg/kg
fAUC/MIC [20]: 2.8
Activity [21]: 0.41 mg/kg
RatioAUC/MIC [22]: 7886
fAUC/MIC [23]: 4.21
RatioAUC/MIC [24]: 6933
MIC [25]: 0.12 µg/mL (≈ 0.0945 µM)
MIC50 [25]: 0.06 µg/mL (≈ 0.0472 µM)
RatioAUC/MIC [26]: 984
Activity [27]: 2.4 mg/kg
Activity [28]: 7.89 mg/kg
MIC50 [29]: 0.015 µg/mL (≈ 0.0118 µM)
MIC90 [29]: 0.015 µg/mL (≈ 0.0118 µM)
Activity [30]: 0.9 mg/kg
fAUC/MIC [31]: 8.4
fAUC/MIC [32]: 6.5
